≈ marks a conversion by molar mass, not a printed value.
Columns and labels:
[1] = (§1) Oxidative metabolic stability in human liver microsomes at 1 uM after 30 mins in presence of 1 mM NADPH; format: ADME, Microsome; conditions: liver microsomes, read-out: Stability
Method in brief: (§2)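 Oxidative stability: compound at 1 µM incubated 30 min at 37 °C in phosphate buffer with liver microsomes (0.5 mg/ml protein) plus 1 mM NADPH. Percent parent remaining reported. Human or mouse microsomes per line.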

Gamma-secretase = test: Inhibition of Gamma-secretase in human IMR-32 cells after 2 hrs by ELISA assay; format: cell-based
Method in brief: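 γ-Secretase came from IMR-32 cell membranes, and compound was first diluted in DMSO. Reaction at 37 °C was started with MBPC-125 Swedish substrate, run for 2 h, then stopped with SDS. Cleaved substrate was measured by Aβ40-specific ELISA. Values are means of three experiments.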

[2] = Oxidative metabolic stability in mouse liver microsomes at 1 uM after 30 mins in presence of 1 mM NADPH; format: ADME, Microsome; conditions: for remaining at 0.5 h, 1 µM: liver microsomes, read-out: Stability; for Stability: microsomes, 0.5 h, 1 µM; method in brief: as §2
[3] = Apparent permeability from apical to basolateral side in MDCK2 cells at 5 uM after 120 mins; format: ADME, cell-based, Canis lupus familiaris, MDCK-II; conditions: dog, MDCK
Method in brief: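 Compound at 5 µM in mHBSS pH 7.4 applied to MDCK II cell monolayers for 120 min at 37 °C. Apical and basolateral chambers sampled and analysed by LC/MS/MS.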

[4] = Metabolic stability in human liver microsomes at 2 uM after 30 mins in presence of 1 mM UDPGA; format: ADME, Microsome; conditions: read-out: Stability
Method in brief: (§3)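 Glucuronidation stability: 2 µM compound incubated 30 min at 37 °C in phosphate buffer with liver microsomes (0.5 mg protein), 1 mM UDPGA, 100 mM MgCl2 and 25 µg/mL alamethicin. Read-out is percent parent compound remaining. Human or mouse microsomes per line.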

Mus musculus = test: Reduction of cortical abeta40 level in FVB mouse at 3 mg/kg, po after 3 hrs; format: functional; set-up: scale not given: the % may be the effect or the level left
[5] = Solubility in HBSS buffer at 20 mM at pH 7.4 after 1 hr; format: physicochemical
Method in brief: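 20 mM DMSO stocks serially diluted in DMSO, then diluted 1:200 into HBSS pH 7.4. After 1 h incubation, plates read on a solubility scanner.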

[6] = Metabolic stability in mouse liver microsomes at 2 uM after 30 mins in presence of 1 mM UDPGA; format: ADME, Microsome; conditions: read-out: Stability; method in brief: as §3
Liver microsomes = test: as §1; format: ADME, Microsome; conditions: microsomes, 0.5 h, 1 µM; method in brief: as §2

SMILES | remaining at 0.5 h, 1 µM [1] | IC50 (Gamma-secretase) | remaining at 0.5 h, 1 µM [2] | also measured
O=S(=O)(c1ccc(Cl)cc1)N1Cc2c[nH]nc2-c2ccccc21 | 0% | 27 nM | 2% | –
O=S(=O)(c1ccc(OC(F)F)cc1)N1c2ccc(F)cc2-c2n[nH]cc2C1C1CC1 (racemic) | 68% | 0.76 nM | 56% | –
O=S(=O)(c1cccs1)N1c2cc(F)c(F)cc2-c2n[nH]cc2C1C1CC1 (racemic) | 1% | 2.9 nM | 5% | –
O=S(=O)(c1ccc(C(F)(F)F)cc1)N1c2cccnc2-c2n[nH]cc2C1C1CC1 (racemic) | 44% | 2.1 nM | 25% | –
CC1c2c[nH]nc2-c2ccccc2N1S(=O)(=O)c1ccccn1 (racemic) | 73% | 290 nM | 46% | –
O=S(=O)(c1ccc(C(F)(F)F)cc1)N1c2ncccc2-c2n[nH]cc2C1C1CC1 (racemic) | 59% | 1.1 nM | 53% | –
Nc1ccc(S(=O)(=O)N2c3cc(F)c(F)cc3-c3n[nH]cc3C2C2CC2)cc1 (racemic) | 53% | 85 nM | 35% | –
CC1c2c[nH]nc2-c2cc(F)ccc2N1S(=O)(=O)c1ccc(Cl)cc1 (racemic) | 13% | 1.6 nM | 23% | –
CC1c2c[nH]nc2-c2c(F)cccc2N1S(=O)(=O)c1ccc(Cl)cc1 (racemic) | 3% | 1.4 nM | 11% | –
COc1ccc(S(=O)(=O)N2c3ccccc3-c3n[nH]cc3C2C2CC2)cc1 (racemic) | 3% | 3.2 nM | 2% | –
CC1c2c[nH]nc2-c2ccncc2N1S(=O)(=O)c1ccc(Cl)cc1 (racemic) | 6% | 2.6 nM | 3% | –
CC1c2c[nH]nc2-c2ccccc2N1S(=O)(=O)c1ccc(Cl)cc1 (racemic) | 3% | 1.2 nM | 16% | –
O=S(=O)(c1ccc(C(F)(F)F)cc1)N1c2c[n+]([O-])ccc2-c2n[nH]cc2C1C1CC1 (racemic) | 87% | 2.4 nM | 88% | –
CC1c2c[nH]nc2-c2ccc(F)cc2N1S(=O)(=O)c1ccc(Cl)cc1 (racemic) | 6% | 2.1 nM | 23% | –
CC1c2c[nH]nc2-c2ccc(OC(=O)N(C)C)cc2N1S(=O)(=O)c1ccc(Cl)cc1 (racemic) | 0% | 0.93 nM | 0% | –
CC1c2c[nH]nc2-c2ccc(OCc3ccccc3)cc2N1S(=O)(=O)c1ccc(Cl)cc1 (racemic) | 0% | 1.5 nM | 1% | –
Cc1nc2c(s1)N(S(=O)(=O)c1ccc(C(F)(F)F)cc1)C(C1CC1)c1c[nH]nc1-2 (racemic) | 31% | 24 nM | 8% | –
CC1c2c[nH]nc2-n2ccnc2N1S(=O)(=O)c1ccc(Cl)cc1 (racemic) | 74% | 27 nM | 56% | –
CC1c2cn[nH]c2-c2ccccc2N1S(=O)(=O)c1cccnc1 (racemic) | – | 140 nM | 3% | –
CC1c2c[nH]nc2-c2cc(F)ccc2N1S(=O)(=O)c1cn(C)cn1 (racemic) | 76% | 5500 nM | 65% | –
O=[N+]([O-])c1ccc(S(=O)(=O)N2c3cc(F)c(F)cc3-c3n[nH]cc3C2C2CC2)cc1 (racemic) | – | 40 nM | – | Stability (Liver microsomes): Not Active; Stability [2]: Not Active
CC1c2c[nH]nc2-c2cc(Cl)sc2N1S(=O)(=O)c1ccc(C(F)(F)F)cc1 (racemic) | 3% | 4.5 nM | 18% | –
COc1ccc2c(c1)N(S(=O)(=O)c1ccc(Cl)cc1)C(C)c1c[nH]nc1-2 (racemic) | 1% | 2 nM | 1% | –
O=S(=O)(c1ccc(Cl)cn1)N1c2ccc(F)cc2-c2n[nH]cc2C1C1CC1 (racemic) | 62% | 1.3 nM | 49% | –
O=S(=O)(c1ccccc1)N1c2ccccc2-c2n[nH]cc2C1C1CC1 (single isomer, unassigned; enantiomer 1) | – | 4.2 nM | – | Stability (Liver microsomes): Not Active; Stability [2]: Not Active

Continued by falling IC50 (Gamma-secretase), values first:

remaining at 0.5 h, 1 µM [1] | IC50 (Gamma-secretase) | remaining at 0.5 h, 1 µM [2] | SMILES | also measured
9% | 0.74 nM | 11% | N#Cc1ccc(S(=O)(=O)N2c3ccccc3-c3n[nH]cc3C2C2CC2)cc1 (racemic) | –
95% | 0.67 nM | 83% | O=S(=O)(c1ccc(C(F)(F)F)cn1)N1c2ccc(F)cc2-c2n[nH]cc2[C@H]1C1CC1 | Papp A→B at 2 h, 5 µM [3]: 24.9 ×10⁻⁶ cm/s; remaining at 0.5 h, 2 µM [4]: 97%; Activity (Mus musculus): 43%; solubility at 1 h [5]: 95 µM (≈ 41.6 µg/mL); remaining at 0.5 h, 2 µM [6]: 89%
50% | 0.65 nM | 27% | CC1c2cn[nH]c2-c2ccc(O)cc2N1S(=O)(=O)c1ccc(Cl)cc1 (racemic) | –
29% | 0.58 nM | 17% | O=S(=O)(c1ccc(C(F)(F)F)cc1)N1c2cc(N3CCOCC3)ccc2-c2n[nH]cc2C1C1CC1 (racemic) | –
4% | 0.52 nM | 9% | O=S(=O)(c1ccc(Cl)s1)N1c2cc(F)c(F)cc2-c2n[nH]cc2C1C1CC1 (racemic) | –
23% | 0.46 nM | 4% | O=S(=O)(c1ncc(Cl)s1)N1c2cc(F)c(F)cc2-c2n[nH]cc2C1C1CC1 (single isomer, unassigned; enantiomer 2) | –
87% | 0.44 nM | 85% | O=S(=O)(c1ccc(C(F)(F)F)cc1)N1c2cc(Cl)ccc2-c2n[nH]cc2C1C1CC1 (racemic) | –
8% | 0.42 nM | 11% | O=S(=O)(c1ccc(F)cc1)N1c2ccccc2-c2n[nH]cc2C1C1CC1 (racemic) | –
60% | 0.41 nM | 32% | O=S(=O)(c1ccc(C(F)(F)F)cc1)N1c2cc(-c3cscn3)ccc2-c2n[nH]cc2C1C1CC1 (racemic) | –
60% | 0.37 nM | 55% | O=S(=O)(c1ccc(OC(F)(F)F)cc1)N1c2ccc(F)cc2-c2n[nH]cc2C1C1CC1 (racemic) | –
2% | 0.36 nM | 7% | CCC1c2cn[nH]c2-c2ccccc2N1S(=O)(=O)c1ccc(Cl)cc1 (racemic) | –
45% | 0.31 nM | 49% | O=S(=O)(c1ccc(C(F)(F)F)cc1)N1c2ccccc2-c2n[nH]cc2C1C1CC1 (racemic) | –
1% | 0.28 nM | 2% | CC(C)C1c2c[nH]nc2-c2ccccc2N1S(=O)(=O)c1ccc(Cl)cc1 (racemic) | –
32% | 0.26 nM | 13% | O=C1OCCN1c1ccc2c(c1)N(S(=O)(=O)c1ccc(C(F)(F)F)cc1)C(C1CC1)c1c[nH]nc1-2 (racemic) | –
– | 0.26 nM | – | COC(=O)c1ccc2c(c1)N(S(=O)(=O)c1ccc(C(F)(F)F)cc1)C(C1CC1)c1c[nH]nc1-2 (racemic) | Stability (Liver microsomes): Not Active; Stability [2]: Not Active
80% | 0.26 nM | 78% | O=S(=O)(c1ccc(C(F)(F)F)cc1)N1c2cc(I)ccc2-c2n[nH]cc2C1C1CC1 (single isomer, unassigned; enantiomer 3) | –
59% | 0.24 nM | 55% | O=S(=O)(c1ccc(C(F)(F)F)cc1)N1c2cc(-n3ccnc3)ccc2-c2n[nH]cc2C1C1CC1 (racemic) | –
13% | 0.21 nM | 10% | O=S(=O)(c1ccc(Cl)cc1)N1c2ccccc2-c2n[nH]cc2C1C(F)(F)F (racemic) | –
27% | 0.2 nM | 3% | O=S(=O)(c1ccc(C(F)(F)F)cc1)N1c2cc(-c3cncnc3)ccc2-c2n[nH]cc2C1C1CC1 (racemic) | –
80% | 0.17 nM | 77% | N#Cc1ccc2c(c1)N(S(=O)(=O)c1ccc(C(F)(F)F)cc1)C(C1CC1)c1c[nH]nc1-2 (racemic) | –
4% | 0.17 nM | 15% | O=S(=O)(c1ccc(Cl)cc1)N1c2ccccc2-c2n[nH]cc2C1C1CC1 (racemic) | –
